Experimental data as given in ChEMBL document CHEMBL2401654, “Synthesis, characterization, and biological assessment of the four stereoisomers of the H(3) receptor antagonist 5-fluoro-2-methyl-N-[2-methyl-4-(2-methyl[1,3']bipyrrolidinyl-1'-yl)phenyl]benzamide” (Bioorg Med Chem Lett, 2013).
In brackets after ≈: the same amount, converted by molar mass.

How the values were obtained:
Cytochrome P450 3A4 = Cytochrome P450 3A4 (Homo sapiens, UniProt P08684); assay: Inhibition of CYP3A4 (unknown origin); assay type: ADME
Chain of Cytochrome P450 3A4 (P08684 whole entry): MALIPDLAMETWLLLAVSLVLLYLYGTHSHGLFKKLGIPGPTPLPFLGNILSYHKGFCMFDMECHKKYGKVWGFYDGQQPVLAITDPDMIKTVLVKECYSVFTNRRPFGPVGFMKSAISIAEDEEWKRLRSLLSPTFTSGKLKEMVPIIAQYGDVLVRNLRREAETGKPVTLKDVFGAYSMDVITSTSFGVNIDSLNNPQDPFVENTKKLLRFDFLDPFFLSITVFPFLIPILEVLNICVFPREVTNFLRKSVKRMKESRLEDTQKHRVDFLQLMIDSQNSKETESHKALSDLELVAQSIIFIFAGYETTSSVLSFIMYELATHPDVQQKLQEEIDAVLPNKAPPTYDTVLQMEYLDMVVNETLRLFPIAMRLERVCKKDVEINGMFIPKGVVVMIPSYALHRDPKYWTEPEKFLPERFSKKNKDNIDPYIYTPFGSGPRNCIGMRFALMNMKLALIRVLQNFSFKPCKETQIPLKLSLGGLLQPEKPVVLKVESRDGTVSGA

Mus musculus [1] = assay: Toxicity in mouse assessed as increase in body temperature at 30 mg/kg, po measured at 6 hrs; assay type: organism-based; design: dose 30 mg/kg, route oral; conditions: in vivo
How it was run: (§1)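 Behavioral safety study in mice given single oral doses of 3, 10 and 30 mg/kg. Tremors, tail pinch response, body temperature, pupil size and body weight were scored at 2 and 6 h post dose. Clinical signs were observed over one week after dosing.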

[2] = Cmax in C57BL/6 mouse plasma at 2 mg/kg, iv; assay type: ADME, organism-based; design: dose 2 mg/kg, route intravenous
How it was run: (§2)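 Male C57BL/6 mice received a single intravenous dose of 2 mg/kg, formulated at 1 mg/mL in 50% 1-methyl-2-pyrrolidinone in saline. Plasma and brain concentrations were followed to derive PK parameters. Brain to plasma ratio was calculated from AUC.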

[3] = AUC (0 to infinity) in C57BL/6 mouse plasma at 10 mg/kg, po; assay type: ADME, organism-based; design: time infinity, dose 10 mg/kg, route oral
How it was run: (§3)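 Male C57BL/6 mice were dosed orally at 10 mg/kg, formulated at 1 mg/mL in 5% DMSO/0.5% MC/0.2% tween 80. Plasma and brain were sampled for PK parameters. Brain to plasma ratio was based on AUC0-24.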

[4] = Tmax in C57BL/6 mouse brain at 10 mg/kg, po; assay type: ADME, organism-based; design: dose 10 mg/kg, route oral; how it was run: as §3
[5] = Half life in C57BL/6 mouse brain at 10 mg/kg, po; assay type: ADME, organism-based; design: dose 10 mg/kg, route oral; how it was run: as §3
Cytochrome P450 2C9 = Cytochrome P450 2C9 (Homo sapiens, UniProt P11712); assay: Inhibition of CYP2C9 (unknown origin); assay type: ADME
Chain of Cytochrome P450 2C9 (P11712 whole entry): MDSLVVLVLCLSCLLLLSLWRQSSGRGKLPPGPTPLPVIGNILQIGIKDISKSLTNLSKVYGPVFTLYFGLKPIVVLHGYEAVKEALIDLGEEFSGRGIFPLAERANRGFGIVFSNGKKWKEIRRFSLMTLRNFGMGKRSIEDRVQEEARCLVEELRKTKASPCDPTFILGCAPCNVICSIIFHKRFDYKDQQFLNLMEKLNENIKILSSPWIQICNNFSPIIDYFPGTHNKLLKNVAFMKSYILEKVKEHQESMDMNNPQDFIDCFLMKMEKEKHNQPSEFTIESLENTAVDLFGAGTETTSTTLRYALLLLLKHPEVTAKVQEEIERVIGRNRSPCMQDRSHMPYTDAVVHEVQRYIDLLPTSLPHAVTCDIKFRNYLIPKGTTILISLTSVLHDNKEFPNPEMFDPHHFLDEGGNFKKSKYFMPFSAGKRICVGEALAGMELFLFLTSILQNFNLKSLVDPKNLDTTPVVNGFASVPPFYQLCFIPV

[6] = Ratio of AUC (0 to 24 hrs) in C57BL/6 mouse brain to AUC (0 to 24 hrs) in C57BL/6 mouse plasma at 2 mg/kg, iv; assay type: ADME, organism-based; design: dose 2 mg/kg, route intravenous; conditions: read-out: Ratio AUC
How it was run: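 Male C57BL/6 mice were given a single intravenous dose of 2 mg/kg, formulated at 1 mg/mL in 50% 1-methyl-2-pyrrolidinone in saline. Plasma and brain exposure profiles were collected, and the brain-to-plasma ratio was derived from the AUC values of the two tissues.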

Cytochrome P450 2B6 = biological target: T1, Cytochrome P450 2B6 (Homo sapiens, UniProt P20813); assay: Inhibition of CYP2B6 (unknown origin); assay type: ADME
T1 sequence (P20813 whole entry): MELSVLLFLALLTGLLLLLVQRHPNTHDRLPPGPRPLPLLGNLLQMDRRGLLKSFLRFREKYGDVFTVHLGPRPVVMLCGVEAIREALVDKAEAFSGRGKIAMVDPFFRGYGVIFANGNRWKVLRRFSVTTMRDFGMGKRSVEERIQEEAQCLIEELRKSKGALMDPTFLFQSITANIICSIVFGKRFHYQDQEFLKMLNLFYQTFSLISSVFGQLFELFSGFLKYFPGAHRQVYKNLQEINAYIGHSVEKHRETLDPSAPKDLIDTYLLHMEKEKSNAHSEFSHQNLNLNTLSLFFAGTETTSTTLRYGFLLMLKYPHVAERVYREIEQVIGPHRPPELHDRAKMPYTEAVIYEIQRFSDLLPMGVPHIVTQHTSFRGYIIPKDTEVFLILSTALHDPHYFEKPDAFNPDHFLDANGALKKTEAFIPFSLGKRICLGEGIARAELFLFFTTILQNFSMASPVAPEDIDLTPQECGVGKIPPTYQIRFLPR

Mus musculus [7] = assay: Toxicity in mouse assessed as appearance of abnormal clinical signs at 3 to 30 mg/kg, po after 1 week; assay type: organism-based; design: dose 3-30 mg/kg, route oral; conditions: in vivo, 168 h; how it was run: as §1
[8] = Volume of distribution at steady state in C57BL/6 mouse at 2 mg/kg, iv; assay type: ADME, organism-based; design: dose 2 mg/kg, route intravenous; conditions: in vivo, read-out: Vdss; how it was run: as §2
Mus musculus [9] = assay: Toxicity in mouse assessed as appearance of tremor at 30 mg/kg, po measured at 2 hrs; assay type: organism-based; design: dose 30 mg/kg, route oral; conditions: in vivo; how it was run: as §1
Cytochrome P450 2D6 = Cytochrome P450 2D6 (Homo sapiens, UniProt P10635); assay: Inhibition of CYP2D6 (unknown origin); assay type: ADME
Chain of Cytochrome P450 2D6 (P10635 whole entry): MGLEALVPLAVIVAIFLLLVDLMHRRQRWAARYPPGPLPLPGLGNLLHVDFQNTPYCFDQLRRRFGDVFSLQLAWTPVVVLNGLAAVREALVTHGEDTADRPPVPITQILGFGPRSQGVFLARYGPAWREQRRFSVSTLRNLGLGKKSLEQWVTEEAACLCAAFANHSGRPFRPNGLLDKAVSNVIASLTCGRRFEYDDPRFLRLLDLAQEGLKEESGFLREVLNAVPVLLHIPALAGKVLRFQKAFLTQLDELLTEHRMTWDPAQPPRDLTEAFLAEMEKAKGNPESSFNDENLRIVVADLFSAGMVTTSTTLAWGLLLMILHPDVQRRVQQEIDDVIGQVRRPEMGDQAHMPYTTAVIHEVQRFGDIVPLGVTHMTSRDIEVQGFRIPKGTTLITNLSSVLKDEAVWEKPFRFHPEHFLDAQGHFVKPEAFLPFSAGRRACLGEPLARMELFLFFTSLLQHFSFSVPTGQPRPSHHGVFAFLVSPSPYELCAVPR

[10] = Clearance in C57BL/6 mouse at 2 mg/kg, iv; assay type: ADME, organism-based; design: dose 2 mg/kg, route intravenous; conditions: in vivo; how it was run: as §2
[11] = Cmax in C57BL/6 mouse brain at 2 mg/kg, iv; assay type: ADME, organism-based; design: dose 2 mg/kg, route intravenous; how it was run: as §2
Histamine H3 receptor = Histamine H3 receptor (Homo sapiens, UniProt Q9Y5N1); assay: Displacement of [3H]N-alpha-methylhistamine from recombinant human histamine H3 receptor transfected in CHO cell membranes after 1 hr by scintillation counting analysis
Chain of Histamine H3 receptor (Q9Y5N1 whole entry): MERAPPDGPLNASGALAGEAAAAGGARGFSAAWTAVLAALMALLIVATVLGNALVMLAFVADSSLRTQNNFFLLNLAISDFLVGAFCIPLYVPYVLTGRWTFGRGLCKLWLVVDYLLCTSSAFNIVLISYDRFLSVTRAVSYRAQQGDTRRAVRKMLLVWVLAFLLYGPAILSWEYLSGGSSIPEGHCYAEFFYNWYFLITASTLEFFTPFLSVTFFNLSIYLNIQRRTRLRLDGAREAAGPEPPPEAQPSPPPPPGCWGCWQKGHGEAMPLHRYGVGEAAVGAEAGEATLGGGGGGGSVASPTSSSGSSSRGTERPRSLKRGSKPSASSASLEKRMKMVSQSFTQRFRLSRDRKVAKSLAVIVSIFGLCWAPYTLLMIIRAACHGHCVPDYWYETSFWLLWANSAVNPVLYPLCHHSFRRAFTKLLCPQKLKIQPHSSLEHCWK
How it was run: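 Radioligand displacement of [3H]N-α-methylhistamine using membranes from CHO cells stably transfected with recombinant human or rat H3 receptor. Ki is presented as a range of multiple experiments (n ≥ 3).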

Mus musculus [12] = assay: Toxicity in mouse assessed as increase in tail pinch at 30 mg/kg, po measured at 6 hrs; assay type: organism-based; design: dose 30 mg/kg, route oral; conditions: in vivo; how it was run: as §1
[13] = Solubility of the compound in PBS buffer at pH 7.4; assay type: physicochemical
How it was run: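 Solubility measured in PBS at pH 7.4.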

[14] = Partition coefficient, log P of the compound; assay type: physicochemical; conditions: octanol/water
[15] = AUC (0 to infinity) in C57BL/6 mouse plasma at 2 mg/kg, iv; assay type: ADME, organism-based; design: time infinity, dose 2 mg/kg, route intravenous; how it was run: as §2
[16] = Drug metabolism in human liver microsomes at 5 uM after 20 mins; assay type: ADME, Microsome; conditions: read-out: Drug metabolism
How it was run: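 Substrate at 5 µM incubated at 37 °C for 20 min with in-house liver microsome preparations (human, mouse or rat). Reported as the percentage of parent compound metabolized.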

Salmonella typhimurium = assay: Mutagenic activity in Salmonella typhimurium by Ames test; assay type: toxicity, organism-based; conditions: salmonella enterica subsp. enterica serovar typhimurium
[17] = Cmax in C57BL/6 mouse brain at 10 mg/kg, po; assay type: ADME, organism-based; design: dose 10 mg/kg, route oral; how it was run: as §3

Compound: Cc1cc(N2CC[C@H](N3CCC[C@@H]3C)C2)ccc1NC(=O)c1cc(F)ccc1C
- IC50 (Cytochrome P450 3A4): > 30 µM
- Activity (Mus musculus [1]): Toxic
- Cmax [2]: 2000 ng/mL
- AUC(0-inf) [3]: 4000 ng·h/mL
- Tmax [4]: 1 h
- half-life [5]: 3.5 h
- IC50 (Cytochrome P450 2C9): > 30 µM
- Kp [6]: 4.7
- IC50 (Cytochrome P450 2B6): > 30 µM
- Activity (Mus musculus [7]): Non-toxic
- Vd [8]: 5.2 L/kg
- Activity (Mus musculus [9]): Toxic
- IC50 (Cytochrome P450 2D6): > 30 µM
- clearance [10]: 60 mL/min/kg
- Cmax [11]: 4820 ng/mL
- Ki (Histamine H3 receptor): 0.0034 µM
- Activity (Mus musculus [12]): Toxic
- solubility [13]: 293 µg/mL (≈ 742 µM)
- logP [14]: 3.55
- AUC(0-inf) [15]: 560 ng·h/mL
- metabolised at 20 min, 5 µM [16]: 3%
- Activity (Salmonella typhimurium): Non-toxic
- Cmax [17]: 4290 ng/mL
